# Most compounds without a hit are left out; they make up all but 3.7% or so of the library.
# TAAR1 ag: human TAAR1 agonism; Q96RJ0; activation, % at 3 µM; hit rate 0.99% among 360,000; CHO RD-HGA16 TAAR1, Fluo-8 calcium fluorescence; vehicle wells 0%, saturating PEA agonist 100%; AID 624467;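 active = activation above the mean activation of all test compounds in the run plus 3 SD, cut at about 38% in these data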
# Target sequence (Q96RJ0 whole entry, looked up): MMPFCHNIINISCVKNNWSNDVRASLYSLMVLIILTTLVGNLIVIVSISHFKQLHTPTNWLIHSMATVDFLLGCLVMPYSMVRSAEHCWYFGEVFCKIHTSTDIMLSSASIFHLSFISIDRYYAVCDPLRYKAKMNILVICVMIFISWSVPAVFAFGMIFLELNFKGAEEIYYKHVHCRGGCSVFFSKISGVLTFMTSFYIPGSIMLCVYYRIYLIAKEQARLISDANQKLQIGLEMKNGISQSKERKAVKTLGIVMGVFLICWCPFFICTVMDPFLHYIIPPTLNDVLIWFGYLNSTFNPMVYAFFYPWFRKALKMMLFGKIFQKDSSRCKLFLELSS
#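 test system = CHO RD-HGA16 cells carrying human TAAR1 plus Gα16 | schedule = 17-24 h seeding, 75 min 37 °C dye, 30 min RT | compound dosing = 3 µM single concentration | control set = DMSO and PEA EC100 | replicates = n 1 | signal = Fluo-8 fluorescence, 5 s baseline then 140 s kinetic read | measure = percent activation vs PEA EC100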
# rCAG RNA binder: r(CAG) repeat RNA binding; TO-PRO-1 dye displacement fluorescence; inhibition, % at 3 µM; hit rate 1.3% among 370,000; AID 651821;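 active = inhibition above the plate cutoff, the mean of all test compounds on that plate plus 3 SD, cut at about 35% in these data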;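 note: higher means more dye released from RNA so lower well fluorescence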
# TAAR1 antag: antagonists of human TAAR1 | Q96RJ0 | CHO RD-HGA16 TAAR1, Fluo-8 calcium fluorescence, antagonist | inhibition, % at 3 µM | hit rate 1.5% among 360,000 | AID 624466;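 active = inhibition above a per-plate cutoff, the mean inhibition of test compounds on that plate plus 3 SD, cut at about 49% in these data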
#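 Assay system: CHO-derived RD-HGA16 cells stably expressing human TAAR1 plus Gα16. Timing: 140 s kinetic read after compound, 140 s after agonist. Technique: kinetic Fluo-8 calcium fluorescence measurement. Measure: % inhibition of agonist calcium response.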
# NS3 helicase inh: HCV NS3 helicase inhibition; AID 1800; inhibition, % at 10.9 µM; hit rate 0.56% among 290,000; NS3 helicase DNA unwinding, Cy5 molecular beacon fluorescence;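 active = inhibition above the mean of all tested compounds plus 3 SD, set per campaign, cut at about 35% in these data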
#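 Material: hepatitis C virus NS3 helicase domain fragment enzyme; measured by: Cy5 fluorescence, 0 and 60 min reads; control set: DMSO and thioflavine S; incubation: 60 min unwinding reaction at 25 °C after ATP addition; read-out basis: % inhibition from 60/0 min fluorescence ratio, DMSO 0%, thioflavine S 100%; repeats: singlicate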
# core dimer inh: blocks dimerization of HCV core protein; AID 1899; inhibition, % at 5 µM; hit rate 0.33% among 300,000; TR-FRET GST/Flag-core106 dimerization, 1536-well;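 active = inhibition above the mean of all tested compounds plus 3 SD, set per screening campaign, cut at about 45% in these data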
#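 Assay system: GST-tagged and Flag-tagged HCV core protein residues 1-106 / Times: compound-protein-antibody incubation 4 h at 22.5 °C / Signal: time-resolved FRET, ex 340 nm, em 617 and 671 nm / Evaluation: % inhibition based on acceptor/donor emission ratio / Benchmarks: wells lacking GST-core106 and wells with excess unlabelled core106 / Repeats: singlicate, one well per compound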
# NS3 hel confirm: HCV NS3 helicase inhibition, confirmation assay; shares compounds with NS3 helicase inh; inhibition, % at 10.9 µM; NS3 helicase DNA unwinding, Cy5 molecular beacon fluorescence; hit rate 31% among 1,600; AID 1943;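 active = inhibition above the mean of all tested compounds plus 3 SD, cutoff set per campaign, cut at about 36% in these data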
# DNA FID counter: displaces DNA intercalator in HCV helicase counter-screen; shares compounds with NS3 helicase inh; DNA fluorescent intercalator displacement, fluorescence; inhibition, % at 7.9 µM; hit rate 4% among 1,600; AID 1945; in the data active = inhibition above about 37%;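 note: higher means more displacement of ethidium bromide from the DNA hairpin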
# FID counter DR: displaces fluorescent intercalator from DNA, HCV helicase counter-screen | fluorescent intercalator displacement from DNA, fluorescence | AID 2172 | 120 tested, under 10 active | shares compounds with NS3 helicase inh | IC50, µM; call rule not given here
# Hits are given with their value; i = inactive; nt = no result shown.
SMILES,TAAR1 ag,rCAG RNA binder,TAAR1 antag,NS3 helicase inh,core dimer inh,NS3 hel confirm,DNA FID counter,others
CC(=O)c1ccc(NC(=O)COC(=O)c2c[nH]c3ccccc23)cc1,i,i,i,nt,nt,nt,nt,
O=C(O)CCCNc1cc(N2CCN(C(=O)c3ccco3)CC2)c2noc3c2c1C(=O)c1ccccc1-3,i,i,i,37,i,72,i,
COc1ccc(/C=N/Nc2nc(-c3cccc(S(=O)(=O)N4CCCC4)c3)cs2)cc1OC,i,i,i,i,i,nt,nt,
COc1ccc(-n2c(Cc3cccn3C)nnc2SCC(=O)NCc2ccccc2Cl)cc1,i,i,i,47,i,i,i,
C[C@@H]1COc2cccc(N3CCSCC3)c2S(=O)(=O)N1C,nt,i,nt,nt,nt,nt,nt,
O=C(CSc1nc2ccccc2n1Cc1ccccc1Cl)N/N=C\c1cccc(Oc2ccccc2)c1,nt,i,nt,nt,nt,nt,nt,
CC(=O)N[C@@H]1C[C@@H]2O[C@@H](CO)CC[C@@H]2O[C@@H]1CCc1ccc(C#CC2(O)CCCC2)cc1,nt,i,nt,nt,nt,nt,nt,
CC(=O)OCCNc1cc(SCc2ccco2)c2nonc2c1[N+](=O)[O-],nt,nt,nt,47,i,i,i,
COC(=O)[C@]12C[C@H](CC(=O)NCc3cccc(C(F)(F)F)c3)C(=O)N(Cc3ccc(Cl)cc3Cl)C1=C[C@H](C(C)C)O[C@@H]2C1CC1,nt,i,nt,nt,nt,nt,nt,
COc1ccc2cc(-c3cc(C(=O)O)c4ccccc4n3)ccc2c1,i,i,i,40,i,45,i,
Nc1nc(Cl)cc(N2CCC(c3cc(-c4ccc(Cl)cc4)n[nH]3)CC2)n1,i,i,i,i,i,nt,nt,
C/C(=C\C(=O)c1ccc(Cl)cc1)Nc1ccc(Br)cc1,i,i,i,47,i,i,i,
CCCCCC(=O)N/N=C/c1ccc([N+](=O)[O-])o1,i,i,i,39,i,i,i,
Cc1cc2nc(=O)c(/C=C3\C=Nc4ccccc43)c(N)n2o1,i,i,i,43,i,i,i,
COC(=O)[C@]12C[C@H](CC(=O)NCCc3ccccc3OC)C(=O)N(Cc3ccc(Cl)cc3Cl)C1=C[C@H](C1CCCC1)O[C@@H]2C,nt,i,nt,nt,nt,nt,nt,
Cc1cccc(N=C2NC(=O)S/C2=C\c2ccco2)c1,i,i,i,37,i,i,i,
CN(C)CCOc1ccc(C(C)(C)c2ccccc2)cc1,i,i,i,i,i,nt,nt,
O=S1(=O)NC2c3ccccc3CC2O1 (stereo not drawn),i,i,i,40,i,i,i,
COc1cccc(C2c3[nH]c4ccccc4c3C[C@H]3C(=O)N(c4ccccc4C(=O)N4CCC(C(=O)O)CC4)C(=O)N23)c1 (stereo partly drawn),i,i,i,i,i,nt,nt,
CC(C)(C)C(=O)OC12CCCN(C1)/C(=C/c1cccnc1)C2 (stereo not drawn),nt,i,nt,nt,nt,nt,nt,
COC(=O)C[C@@H]1CC[C@@H]2[C@@H](COc3ccc(NC(=O)Nc4cccc(Cl)c4)cc3C(=O)N2C)O1,nt,i,nt,nt,nt,nt,nt,
Nc1[nH]c(C(=O)c2ccc(Br)cc2)c(-c2ccccc2)c1C(=O)NCCc1c[nH]c2ccccc12,i,i,i,nt,nt,nt,nt,
CCCCOc1[nH]c2nc(-c3ccco3)n(Cc3ccco3)c(=N)c2c1C#N,i,i,i,39,i,i,i,
CCc1cc2c(=O)n(Cc3ccco3)c(SCC(=O)N3CCCc4ccccc43)nc2s1,i,i,i,43,i,i,i,
COc1ccc(CCNC(=O)C2CC(=O)N(C3CCCCC3)C2)cc1OC (stereo not drawn),i,i,i,96,i,i,i,
SMILES,TAAR1 ag,rCAG RNA binder,TAAR1 antag,NS3 helicase inh,core dimer inh,NS3 hel confirm,DNA FID counter,others
O=C(Cn1cc(C(=O)COc2ccccc2)c2ccccc21)NCc1ccco1,i,i,i,44,i,i,i,
CC(=O)c1cc(-c2ccc(-c3cc(C(=O)O)c4ccccc4n3)cc2)c(=O)n2c1CCC2,nt,i,nt,nt,nt,nt,nt,
Cc1ccc(-c2nc(=S)c3c(n2Cc2ccco2)CCCC3)cc1,i,i,i,41,nt,i,i,
Cc1csc(NC(=O)c2ccc(COc3ccc(Cl)c(Cl)c3)o2)n1,nt,i,nt,nt,nt,nt,nt,
Cc1cc(C)n2nc(SCC(=O)Nc3ccc(F)cc3)nc2n1,i,i,i,51,i,i,i,
C=C1C(=O)[C@]23C[C@H]1CC[C@H]2[C@]1(C)CCC[C@@](C)(C(=O)OC)[C@H]1C[C@@H]3O,nt,i,nt,nt,nt,nt,nt,
CC1CC(=O)c2c(cc3c(-c4c(O)cc(O)c5c(O)c6c(cc45)OC(C)CC6=O)c(O)cc(O)c3c2O)O1 (stereo not drawn),nt,nt,nt,98,i,123,72,
CC1CCN(c2ccc3c(c2)S(=O)(=O)c2cccc(C(=O)NC4CC4)c2C3=O)CC1,i,i,i,nt,nt,nt,nt,
Cc1ccc(NC(=O)CC2SC(=O)NC2=O)cc1 (stereo not drawn),i,i,i,47,i,i,i,
CCOc1ccc(NC(=O)c2cc3cc4ccc(C)cc4nc3o2)cc1,nt,nt,nt,47,i,i,i,
Cc1cc2c(c(=O)o1)C(CCC1CCCCC1)C(C#N)=C(N)O2 (stereo not drawn),i,i,i,39,i,i,i,
O=C(Nc1nnc(-c2ccc3c(c2)CCCC3)o1)c1ccc(Cl)cc1Cl,i,57,i,72,i,72,i,
Cc1ccc(-c2nnc(SCc3ccc([N+](=O)[O-])cc3)n2-c2ccccc2)cc1,nt,i,nt,nt,nt,nt,nt,
CCCC(=O)NC(=S)Nc1ccccc1N1CCOCC1,i,i,i,i,i,nt,nt,
COCCSc1ncccc1-c1nc2ccccc2[nH]1,nt,i,nt,nt,nt,nt,nt,
COCCOC(=O)C1=C(C)NC(=O)NC1c1ccc(-c2cc(Cl)ccc2Cl)o1 (stereo not drawn),i,i,i,43,i,i,i,
CCN(CC)C(=O)CSC1=N/C(=C/c2ccco2)C(=O)N1c1ccc(OC)c(Cl)c1,i,i,i,38,51,i,i,
O=C(NCC1CCCO1)c1cc2nc(-c3ccco3)cc(C(F)(F)Cl)n2n1 (stereo not drawn),i,i,i,51,i,i,i,
CCc1cc2c(=O)n(Cc3ccco3)c(SCc3c(C)noc3C)nc2s1,i,i,i,51,i,48,i,FID counter DR=i
COc1ccc(CCN(Cc2cccs2)S(=O)(=O)c2ccccc2)cc1OC,nt,i,nt,nt,nt,nt,nt,
COc1ccc(N(CC(=O)Nc2cccc(C)c2)S(=O)(=O)c2ccc(C)cc2)cc1OC,i,i,i,92,i,i,i,
CSCCC(NC(=O)c1cccc(C)c1)C(=O)Nc1sccc1C(N)=O (stereo not drawn),i,i,i,41,i,i,i,
CCCCCN1CCCCC(NC(=O)c2c(F)cccc2F)C1=O (stereo not drawn),nt,i,nt,nt,nt,nt,nt,

# Compound activity: PubChem, The Scripps Research Institute Molecular Screening Center
